# Reference: ChEMBL document CHEMBL2057177, “Analogues of fenarimol are potent inhibitors of Trypanosoma cruzi and are efficacious in a murine model of Chagas disease” (J Med Chem, 2012)
# Active and inactive are the calls of the source. The rule behind the calls is not given here.
# Key:
# Trypanosoma cruzi [1] = test: Antitrypanosomal activity against trypomastigotes of Trypanosoma cruzi Tulahuen expressing the beta- galactosidase gene infected rat L6 cells after 96 hrs; format: functional, organism-based; conditions: L6, 96 h
# In short: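 Tulahuén trypomastigotes expressing β-galactosidase, maintained by serial passage in L6 cells. L6 cells seeded and left 24 h at 37 °C, 5% CO2, then infected at MOI 3 for 48 h. Compound exposure 96 h, benznidazole control. CPRG with 0.3% Nonidet P-40 added, absorbance at 530 nm after 4−6 h. IC50 taken from % inhibition curve; mean of at least two assays.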
# [2] = Apparent volume of distribution at steady state in Sprague-Dawley rat at 4.8 mg/kg, iv; format: ADME, organism-based; parameters: dose 4.8 mg/kg, route intravenous; conditions: in vivo, read-out: Vdss(app)
# In short: (§1)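 Overnight-fasted male Sprague–Dawley rats (272–320 g), n = 2 per route. IV dose given as a 10 min jugular infusion in aqueous solution; oral dose by gavage as aqueous suspension. Arterial blood taken via carotid cannula up to 24 h. Plasma measured by LC-MS after acetonitrile precipitation. Noncompartmental analysis. Blood clearance = plasma clearance divided by in vitro blood/plasma ratio. Bioavailability from mean dose-normalised AUC0–inf, oral versus IV.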
# CYP3A4/5 = CYP3A4/5 (Homo sapiens, UniProt P08684+P20815); test: Inhibition of CYP3A4/5 in human liver microsomes; format: ADME, Microsome
# [3] = Elimination half life in Sprague-Dawley rat at 4.8 mg/kg, iv; format: ADME, organism-based; parameters: dose 4.8 mg/kg, route intravenous; conditions: in vivo, read-out: beta t1/2 (converted); in short: as §1
# [4] = Blood Clearance in Sprague-Dawley rat at 4.8 mg/kg, iv; format: ADME, organism-based; parameters: dose 4.8 mg/kg, route intravenous; conditions: whole blood; in short: as §1
# [5] = Oral bioavailability in Sprague-Dawley rat at 15.7 mg/kg; format: ADME, organism-based; conditions: in vivo; in short: as §1
# [6] = Kinetic solubility of the compound at pH 6.5 by nephelometric analysis; format: physicochemical; conditions: buffer, read-out: Kinetic_solubility
# [7] = Apparent volume of distribution at steady state in Sprague-Dawley rat at 5.2 mg/kg, iv; format: ADME, organism-based; parameters: dose 5.2 mg/kg, route intravenous; conditions: in vivo, read-out: Vdss(app); in short: as §1
# Trypanosoma cruzi [8] = test: Antitrypanosomal activity against trypomastigotes of Trypanosoma cruzi Tulahuen infected in Swiss mouse model of chagas disease assessed as decrease in parasite level in blood at 50 mg/kg, po administered 8 day after post infection qd for 10 days; format: functional, organism-based; parameters: dose 50 mg/kg
# [9] = Elimination half life in Sprague-Dawley rat at 5.2 mg/kg, iv; format: ADME, organism-based; parameters: dose 5.2 mg/kg, route intravenous; conditions: in vivo, read-out: beta t1/2 (converted); in short: as §1
# [10] = Oral bioavailability in Sprague-Dawley rat at 17.6 mg/kg; format: ADME, organism-based; conditions: in vivo; in short: as §1
# Trypanosoma cruzi [11] = test: Antitrypanosomal activity against trypomastigotes of Trypanosoma cruzi Tulahuen infected in Swiss mouse model of chagas disease assessed as decrease in parasite level in blood at 20 mg/kg, po administered 8 day after post infection qd for 20 days; format: functional; parameters: scale not given: the % may be the effect or the level left
# In short: (§2)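 Female outbred Swiss mice, about 8 weeks old, infected ip with Tulahuén parasites; five mice per group. Daily dosing starts day 8 post-infection. Oral doses given by gavage in HPMC vehicle (0.5% HPMC, 0.4% Tween 80, 0.5% benzyl alcohol); ip doses in PBS with 0.4% Tween 80 and 10% PEG400. Tail-prick blood taken days 8, 9, 12, 14, 16, 19 and 27 post-infection, red cells lysed, and live trypomastigotes counted by hemocytometer. % efficacy = (vehicle mean − treated mean)/vehicle mean × 100. Survival recorded as surviving/infected-and-treated.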
# Trypanosoma cruzi [12] = test: Antitrypanosomal activity against trypomastigotes of Trypanosoma cruzi Tulahuen infected in Swiss mouse model of chagas disease assessed as decrease in parasite level in blood at 50 mg/kg, po administered 8 day after post infection qd for 10 days measured on day 21; format: functional, organism-based; parameters: dose 50 mg/kg
# Trypanosoma cruzi [13] = test: Antitrypanosomal activity against trypomastigotes of Trypanosoma cruzi Tulahuen infected immunosuppressed Swiss mouse assessed as level of parasite in blood at 20 mg/kg, po administered 8 day after post infection qd for 20 days measured after 3 cycles of immunosuppression; format: functional, organism-based; parameters: dose 20 mg/kg
# [14] = Blood Clearance in Sprague-Dawley rat at 5.2 mg/kg, iv; format: ADME, organism-based; parameters: dose 5.2 mg/kg, route intravenous; conditions: whole blood; in short: as §1
# Trypanosoma cruzi [15] = test: Antitrypanosomal activity against trypomastigotes of Trypanosoma cruzi Tulahuen infected in Swiss mouse model of chagas disease assessed as level of parasite in blood at 20 mg/kg, po qd for 20 days measured after 30 day; format: functional, organism-based; parameters: dose 20 mg/kg
# In short: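 Female Swiss mice infected ip with Tulahuén parasites; oral gavage dosing in HPMC vehicle, daily from day 8 post-infection. Dosing is followed by 10 days without compound. If blood is then parasite-free, mice receive cyclophosphamide ip 50 mg/kg/day, up to three cycles (4 days on, 3 rest). Parasitemia counted in tail-prick blood by hemocytometer.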
# Trypanosoma cruzi [16] = test: Antitrypanosomal activity against trypomastigotes of Trypanosoma cruzi Tulahuen infected immunosuppressed Swiss mouse assessed as level of parasite in blood at 50 mg/kg, po administered after 2 cycles of immunosuppression qd for 10 days; format: functional, organism-based; parameters: dose 50 mg/kg
# Trypanosoma cruzi [17] = test: Antitrypanosomal activity against trypomastigotes of Trypanosoma cruzi Tulahuen infected immunosuppressed Swiss mouse assessed as level of parasite in blood at 100 mg/kg, po administered 8 day after post infection qd for 20 days measured after 3 cycles of immunosuppression; format: functional, organism-based; parameters: dose 100 mg/kg
# Trypanosoma cruzi [18] = test: Antitrypanosomal activity against trypomastigotes of Trypanosoma cruzi Tulahuen infected in Swiss mouse model of chagas disease assessed as increase of host survival at 50 mg/kg, po administered 8 days after post infection qd for 5 days; format: functional, organism-based; parameters: dose 50 mg/kg
# [19] = Plasma concentration in Swiss mouse at 20 mg/kg, po after 8 hrs; format: ADME, organism-based; parameters: dose 20 mg/kg, route oral
# In short: (§3)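 Nonfasted male Swiss outbred mice (23.8–39.9 g), fed throughout. Dosed by oral gavage as solution or suspension in aqueous vehicle. Plasma assayed by LC-MS against blank-plasma standards after acetonitrile precipitation; LLOQ 0.001–0.015 μM.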
# [20] = Therapeutic index, ratio of IC50 for rat L6 cells to IC50 for trypomastigotes of Trypanosoma cruzi Tulahuen; format: cell-based; conditions: read-out: Ratio IC50
# L6 = test: Cytotoxicity against rat L6 cells after 72 hrs by Alamar Blue assay; format: cell-based; conditions: L6, 72 h
# In short: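 L6 rat skeletal myoblasts in RPMI 1640 with 10% FBS. Exposed to compound for 72 h, seven-point serial dilutions in triplicate. Alamar Blue read at 570 and 630 nm. IC50 is the mean of at least two assays; podophyllotoxin used as control.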
# [21] = Plasma concentration in Swiss mouse at 10 mg/kg, po after 1 hr; format: ADME, organism-based; parameters: dose 10 mg/kg, route oral; in short: as §3
# [22] = Blood Clearance in Sprague-Dawley rat at 4.2 mg/kg, iv; format: ADME, organism-based; parameters: dose 4.2 mg/kg, route intravenous; conditions: whole blood; in short: as §1
# [23] = Plasma concentration in Swiss mouse at 50 mg/kg, po after 1 hr; format: ADME, organism-based; parameters: dose 50 mg/kg, route oral; in short: as §3
# Trypanosoma cruzi [24] = test: Antitrypanosomal activity against trypomastigotes of Trypanosoma cruzi Tulahuen infected in Swiss mouse model of chagas disease assessed as decrease in parasite level in blood at 50 mg/kg, po administered 8 days after post infection qd for 5 days; format: functional; parameters: scale not given: the % may be the effect or the level left; in short: as §2
# Trypanosoma cruzi [25] = test: Antitrypanosomal activity against trypomastigotes of Trypanosoma cruzi Tulahuen infected in Swiss mouse model of chagas disease assessed as decrease in parasite level in blood at 100 mg/kg, po administered 8 days after post infection qd for 5 days; format: functional; parameters: scale not given: the % may be the effect or the level left
# [26] = Plasma concentration in Swiss mouse at 10 mg/kg, po after 8 hrs; format: ADME, organism-based; parameters: dose 10 mg/kg, route oral; in short: as §3
# [27] = Oral bioavailability in Sprague-Dawley rat at 15.2 mg/kg; format: ADME, organism-based; conditions: in vivo; in short: as §1
# [28] = Plasma concentration in Swiss mouse at 50 mg/kg, po after 24 hrs; format: ADME, organism-based; parameters: dose 50 mg/kg, route oral; in short: as §3
# [29] = Elimination half life in Sprague-Dawley rat at 4.2 mg/kg, iv; format: ADME, organism-based; parameters: dose 4.2 mg/kg, route intravenous; conditions: in vivo, read-out: beta t1/2 (converted); in short: as §1
# [30] = Plasma concentration in Swiss mouse at 100 mg/kg, po after 1 hr; format: ADME, organism-based; parameters: dose 100 mg/kg, route oral
# In short: (§4)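 Nonfasted male Swiss Outbred mice weighing 23.8−39.9 g, with food and water freely available, dosed by oral gavage as an aqueous solution or suspension. Plasma proteins precipitated with acetonitrile and compound quantified by LC-MS against standards made in blank mouse plasma. Lower limit of quantitation 0.001−0.015 μM.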
# [31] = Apparent volume of distribution at steady state in Sprague-Dawley rat at 4.2 mg/kg, iv; format: ADME, organism-based; parameters: dose 4.2 mg/kg, route intravenous; conditions: in vivo, read-out: Vdss(app); in short: as §1
# Trypanosoma cruzi [32] = test: Antitrypanosomal activity against trypomastigotes of Trypanosoma cruzi Tulahuen infected in Swiss mouse model of chagas disease assessed as decrease in parasite level in blood at 20 mg/kg, po administered 8 days after post infection qd for 5 days; parameters: scale not given: the % may be the effect or the level left
# [33] = Plasma concentration in Swiss mouse at 20 mg/kg, po after 1 hr; format: ADME, organism-based; parameters: dose 20 mg/kg, route oral; in short: as §3
# [34] = Plasma concentration in Swiss mouse at 50 mg/kg, po after 8 hrs; format: ADME, organism-based; parameters: dose 50 mg/kg, route oral; in short: as §3
# [35] = Plasma concentration in Swiss mouse at 100 mg/kg, po after 8 hrs; format: ADME, organism-based; parameters: dose 100 mg/kg, route oral; in short: as §4
# Trypanosoma cruzi [36] = test: Antitrypanosomal activity against trypomastigotes of Trypanosoma cruzi Tulahuen infected in Swiss mouse model of chagas disease assessed as increase of host survival at 20 mg/kg, po administered 8 days after post infection qd for 5 days; format: functional, organism-based; parameters: dose 20 mg/kg
smiles,measurement,setting,value
CC(C)Oc1ncc(C(O)(c2cccnc2)c2ccc(Cl)cc2F)cn1 (racemic),IC50,Trypanosoma cruzi [1],8 nM
same,Vd,[2],9.1 L/kg
same,IC50,CYP3A4/5,4400 nM
same,half-life,[3],11.3 h
same,clearance,[4],73.9 mL/min/kg
same,bioavailability,[5],7.4%
same,solubility kinetic,[6],12.5 µg/mL
N#Cc1ccc(C(O)(c2ccc(C(F)(F)F)cc2)c2cccnc2)cc1 (racemic),IC50,Trypanosoma cruzi [1],12 nM
same,Vd,[7],5.7 L/kg
same,Activity,Trypanosoma cruzi [8],Active
same,half-life,[9],5.1 h
same,IC50,CYP3A4/5,7600 nM
same,bioavailability,[10],68.1%
same,Activity,Trypanosoma cruzi [11],>99%
same,Activity,Trypanosoma cruzi [12],Active
same,Activity,Trypanosoma cruzi [13],Active
same,clearance,[14],24.4 mL/min/kg
same,Activity,Trypanosoma cruzi [15],Active
same,solubility kinetic,[6],6.3 µg/mL
same,Activity,Trypanosoma cruzi [16],inactive
same,Activity,Trypanosoma cruzi [17],Active
NC(=O)c1cccc(C(O)(c2ccc(Cl)cc2)c2cccnc2)c1 (racemic),IC50,Trypanosoma cruzi [1],30 nM
same,Activity,Trypanosoma cruzi [18],Active
same,concentration at 8 h,[19],1.9 µM
same,selectivity ratio,[20],> 500
same,IC50,L6,> 100000 nM
same,concentration at 1 h,[21],6.8 µM
same,clearance,[22],18.9 mL/min/kg
same,concentration at 1 h,[23],13.7 µM
same,Activity,Trypanosoma cruzi [24],65%
same,IC50,CYP3A4/5,2600 nM
same,Activity,Trypanosoma cruzi [25],>95%
same,concentration at 8 h,[26],0.4 µM
same,bioavailability,[27],95%
same,concentration at 24 h,[28],0.06 µM
same,half-life,[29],6.1 h
same,concentration at 1 h,[30],19.5 µM
same,Vd,[31],3.6 L/kg
same,Activity,Trypanosoma cruzi [32],0%
same,concentration at 1 h,[33],10.3 µM
same,concentration at 8 h,[34],15.9 µM
same,concentration at 8 h,[35],6.5 µM
same,solubility kinetic,[6],50 µg/mL
same,Activity,Trypanosoma cruzi [36],Active
